The values that follow come from article PMC3314378 (Journal of Medicinal Chemistry, 2011).

Data set [1] can be described thus: In vitro metabolic stability in hepatic microsomes. In kind it is in vitro ADME, rat. The settings on record: for metabolic stability in hepatic microsomes: presence of NADPH. In a few lines: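 Test compound (5 μM) incubated at 37 °C for specified times with rat liver microsomes (1 mg protein/ml) in 100 mM potassium phosphate buffer with NADPH 0 or 1 mM. Chilled, extracted with ice-cold ethyl acetate, dried under nitrogen, redissolved in acetonitrile:water 3:1 with 0.1% formic acid. Analysed by reverse-phase C18 LC (5–95% acetonitrile gradient, 16 min) and electrospray MS, scanning 150–1500 Da.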

Another data set deals with CFTR (Homo sapiens, UniProt P13569). As to the kind of experiment: Short-circuit current analysis of CFTR inhibition in CFTR-expressing FRT cells. The format is cell-based. In outline: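 Ussing chamber short-circuit current on CFTR-expressing FRT cell inserts under voltage clamp. Apical buffer 75 mM NaCl + 75 mM Na gluconate, basolateral 150 mM NaCl, pH 7.3, giving a transepithelial chloride gradient. Basolateral membrane permeabilized with 250 μg/mL amphotericin B. CFTR activated with forskolin (20 μM), then serial additions of increasing test compound concentrations, with current recorded continuously.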

Data set [2] deals with 8-Br-cAMP-induced renal cyst growth in E13.5 embryonic kidneys. As to the kind of experiment: Embryonic kidney organ culture model of PKD. The arrangement: species or system mouse. In a few lines:
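Mouse E13.5 metanephroi on porous culture inserts in DMEM/Ham's F-12 with L-glutamine, HEPES, insulin, transferrin, selenium, prostaglandin E, T3 and antibiotics. Kept at 37 °C in humidified CO2 for up to 8 days. Medium with 100 μM 8-Br-cAMP, with or without test compound (0, 0.1 or 1 μM), replaced every 12 h. Kidneys photographed by transmitted light at 520 nm; percentage cyst area = total cyst area / total kidney area.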

The target of a further data set is human wildtype CFTR (Homo sapiens, UniProt P13569). Briefly: Fluorescence plate-reader assay of CFTR-mediated iodide influx. The format is cell-based. In outline:
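FRT cells co-expressing human wild-type CFTR and YFP-H148Q were plated at 20,000 cells/well in Coon's modified F12 with 10% FBS and assayed 48 h later. After PBS washes, test compound was added for 45 min, then forskolin/IBMX/apigenin cocktail for 15 min. Fluorescence was read 2 s baseline, then 10 s after adding PBS with iodide replacing 137 mM chloride. Initial iodide influx rate by non-linear regression; n=4, S.E.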

Data set [3] deals with 8-Br-cAMP-induced renal cyst growth in E13.5 embryonic kidneys. The settings on record: read-out: IC50 for inhibition of cyst growth; embryonic kidney culture; cited from earlier work.

Where only a bound is given, the exact number is not on record here.

human wildtype CFTR, sequence (P13569 whole entry): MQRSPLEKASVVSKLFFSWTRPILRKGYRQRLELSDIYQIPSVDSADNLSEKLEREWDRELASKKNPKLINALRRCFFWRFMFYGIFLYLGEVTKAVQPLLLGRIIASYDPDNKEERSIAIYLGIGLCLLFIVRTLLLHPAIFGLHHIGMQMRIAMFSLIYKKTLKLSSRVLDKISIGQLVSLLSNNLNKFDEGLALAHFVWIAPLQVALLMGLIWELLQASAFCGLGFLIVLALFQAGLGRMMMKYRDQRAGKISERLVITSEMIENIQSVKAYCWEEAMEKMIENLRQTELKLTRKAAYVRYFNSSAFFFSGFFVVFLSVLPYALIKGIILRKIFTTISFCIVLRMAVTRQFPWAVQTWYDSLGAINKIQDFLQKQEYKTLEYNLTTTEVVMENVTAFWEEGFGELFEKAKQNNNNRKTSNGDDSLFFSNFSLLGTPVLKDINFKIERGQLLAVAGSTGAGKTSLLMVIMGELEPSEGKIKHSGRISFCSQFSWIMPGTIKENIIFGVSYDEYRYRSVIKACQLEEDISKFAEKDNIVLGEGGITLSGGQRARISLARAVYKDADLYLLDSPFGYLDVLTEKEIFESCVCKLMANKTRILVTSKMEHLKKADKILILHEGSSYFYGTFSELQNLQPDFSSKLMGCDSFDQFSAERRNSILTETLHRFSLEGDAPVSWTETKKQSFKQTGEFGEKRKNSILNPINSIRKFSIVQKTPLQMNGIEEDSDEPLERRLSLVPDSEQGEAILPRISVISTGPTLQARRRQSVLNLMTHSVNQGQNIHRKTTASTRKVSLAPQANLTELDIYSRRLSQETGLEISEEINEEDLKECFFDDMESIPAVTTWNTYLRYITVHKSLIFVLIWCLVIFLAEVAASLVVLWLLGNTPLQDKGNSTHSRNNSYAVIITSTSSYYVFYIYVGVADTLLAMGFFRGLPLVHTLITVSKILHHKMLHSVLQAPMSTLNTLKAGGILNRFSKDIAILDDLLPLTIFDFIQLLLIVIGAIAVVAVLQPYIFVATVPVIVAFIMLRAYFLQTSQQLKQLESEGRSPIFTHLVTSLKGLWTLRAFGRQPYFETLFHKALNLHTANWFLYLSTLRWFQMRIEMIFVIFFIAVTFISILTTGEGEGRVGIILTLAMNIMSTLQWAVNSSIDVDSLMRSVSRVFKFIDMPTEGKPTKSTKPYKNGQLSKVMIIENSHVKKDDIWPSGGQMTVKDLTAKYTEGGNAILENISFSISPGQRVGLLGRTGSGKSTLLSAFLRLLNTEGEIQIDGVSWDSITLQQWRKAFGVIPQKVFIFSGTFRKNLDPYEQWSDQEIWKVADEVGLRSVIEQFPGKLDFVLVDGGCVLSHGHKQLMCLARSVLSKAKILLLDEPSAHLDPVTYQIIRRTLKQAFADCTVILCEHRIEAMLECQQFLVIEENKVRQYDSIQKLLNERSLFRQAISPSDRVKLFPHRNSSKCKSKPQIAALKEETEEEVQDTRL
CFTR, sequence (P13569 whole entry): as above

For `Cn1c(=O)c2c(-c3ccccc3)n3c(c2n(C)c1=O)C(c1ccc(Br)o1)Oc1ccc([N+](=O)[O-])cc1-3` (stereo not drawn) [Compound 36], in data set [1], the “metabolic stability in hepatic microsomes” value is on record as “excellent metabolic stability”.

For the molecule `Cn1c(=O)c2c(-c3ccccc3)n3c(c2n(C)c1=O)C(c1ccc(Br)o1)Oc1ccccc1-3` (stereo not drawn) [Compound 31], the “metabolic stability in hepatic microsomes” value in data set [1] was “better stability than 8”.

Regarding `Cn1c(=O)c2c(-c3ccccc3)n3c(c2n(C)c1=O)C(c1ccc(Br)o1)Oc1ccc(C(=O)O)cc1-3` (stereo not drawn) [Compound 42, 6-(5-Bromofuran-2-yl)-7,9-dimethyl-8,10-dioxo-11-phenyl-7,8,9,10-tetrahydro-6H-benzo[b]pyrimido [4',5':3,4]pyrrolo [1,2-d][1,4]oxazine-2-carboxylic acid], the “improvement of metabolic stability compared to 8” value in data set [1] (hepatic microsomes) is given as above 10 fold. The “metabolic stability in hepatic microsomes” value in data set [1] is “excellent stability”. In addition, the “extent of CFTR inhibition” value at CFTR is on record as “fully inhibited CFTR”. Also, the “improvement of potency for inhibition of renal cystogenesis ex vivo over 8” value in data set [2] is above 5 fold.

As for `CCOC(=O)c1ccc2c(c1)-n1c(-c3ccccc3)c3c(=O)n(C)c(=O)n(C)c3c1C(c1ccc(Br)o1)O2` (stereo not drawn) [Compound 40, Ethyl 6-(5-Bromofuran-2-yl)-7,9-dimethyl-8,10-dioxo-11-phenyl-7,8,9,10-tetrahydro-6H-benzo[b]pyrimido [4',5':3,4]pyrrolo[1,2-d][1,4]oxazine-2-carboxylate], the “CFTR inhibition activity” value at human wildtype CFTR is “strongly inhibited CFTR”.

As for `Cc1ccc(C2Nc3ccccc3-n3c(-c4ccccc4)c4c(=O)n(C)c(=O)n(C)c4c32)o1` (stereo not drawn) [Compound 8, 7,9-Dimethyl-11-phenyl-6-(5-methylfuran-2-yl)-5,6-dihydro-pyrimido-[4',5'-3,4]pyrrolo[1,2-a]quinoxaline-8,10-(7H,9H)-dione], the “loss in hepatic microsomes in the absence of NADPH” value in data set [1] (absence of NADPH (data not shown)) is listed as “No loss”. In addition, the “metabolic stability in hepatic microsomes” value in data set [1] is “poor metabolic stability”. In data set [3], the IC50 (as a rule, the concentration that inhibits the measured activity by half) is above 500 nM.

Regarding `Cn1c(=O)c2c(-c3ccccc3)n3c(c2n(C)c1=O)C(c1ccc(Br)o1)Nc1ccccc1-3` (stereo not drawn) [Compound 18], the “metabolic stability in hepatic microsomes” value in data set [1] is on record as “substantially more stable than 8”.

On to `Cc1ccc(C2c3c4c(c(-c5ccccc5)n3-c3ccccc3N2C)c(=O)n(C)c(=O)n4C)o1` (stereo not drawn) [Compound 13], for which the “CFTR inhibition activity” value on human wildtype CFTR was “weakly active”.
